Screens (PubChem BioAssay)
This is a sample that favours compounds with a hit; in the whole collection about 2.9% have one here.
EBNA-1 inhibitor = blocks EBNA-1 binding to DNA; EBNA-1 DNA binding, fluorescence polarization; inhibition, % at 14.8 µM; hit rate 0.34% among 300,000; in the data active = inhibition above about 28%
UBC13 inh = human UBC13 polyubiquitination inhibition. P61088. UBC13 polyubiquitin chain formation, TR-FRET. inhibition, % at 20 µM. hit rate 0.47% among 330,000. AID 485273; in the data active = inhibition above about 45%, passing the limit was not always enough
Apaf-1 inh = inhibitors of human Apaf-1 apoptosome | O14727 | reconstituted apoptosome caspase-3 activity, DEVD-Rh110 fluorescence | inhibition, % at 20 µM | hit rate 0.71% among 330,000 | AID 489030; active = inhibition of at least 40% at 20 µM
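System: reconstituted apoptosome with Apaf-1, cytochrome c, caspase-9, procaspase-3, dATP; Signal: Rh110 fluorescence intensity; Schedule: 30 min compound preincubation, 50 min activation, room temperature; Reagent: cytochrome c trigger plus (Z-DEVD)2-Rh110 caspase-3 substrate.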
PfG6PD inh = PfG6PD (Plasmodium falciparum) enzyme inhibition; PfGluPho enzyme, NADPH resazurin-diaphorase fluorescence; inhibition, % at 20 µM; hit rate 0.78% among 350,000;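 active = inhibition reaching at least a set limit at 20 µM in the primary screen, cut at about 59% in these data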
ZTA DNA inh = counter-screen for EBNA-1 inhibitors: inhibitors of Epstein-Barr virus ZTA. P03206. ZTA-DNA binding, fluorescence polarization. inhibition, % at 11 µM. hit rate 0.15% among 320,000; in the data active = inhibition above about 33%
Target sequence (P03206 whole entry, looked up): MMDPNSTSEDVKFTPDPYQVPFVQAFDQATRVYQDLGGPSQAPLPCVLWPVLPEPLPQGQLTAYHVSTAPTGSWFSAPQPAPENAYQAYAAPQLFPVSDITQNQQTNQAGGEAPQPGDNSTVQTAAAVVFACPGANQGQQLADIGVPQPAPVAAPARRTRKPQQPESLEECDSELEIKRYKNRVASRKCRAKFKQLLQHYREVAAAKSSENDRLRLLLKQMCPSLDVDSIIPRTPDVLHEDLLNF
PfM18AAP inh-1 = blocks P. falciparum M18 aspartyl aminopeptidase; recombinant PfM18AAP, H-Glu-NHMec fluorogenic cleavage; hit rate 1.2% among 290,000; inhibition, % at 7.35 µM; AID 1822;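 active = inhibition above the campaign mean inhibition over all tested compounds plus 3 SD, cut at about 28% in these data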
PfM18AAP inh-2 = PfM18AAP inhibition, confirmation | shares compounds with PfM18AAP inh-1 | recombinant PfM18AAP, H-Glu-NHMec fluorogenic cleavage | inhibition, % at 7.35 µM | hit rate 28% among 2,400;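 active = mean inhibition over replicate wells above the hit cutoff set for the earlier primary screen, cut at about 29% in these data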
CTSL1 confirm = Cathepsin L (human) inhibition, confirmation | shares compounds with PfM18AAP inh-1 | purified cathepsin L1, Z-Leu-Arg-MCA fluorescence | inhibition, % at 5.96 µM | 2,400 tested, under 10 active;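 active = average inhibition across replicates above the hit cutoff set in the earlier primary screen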
Target sequence (P07711 whole entry, looked up): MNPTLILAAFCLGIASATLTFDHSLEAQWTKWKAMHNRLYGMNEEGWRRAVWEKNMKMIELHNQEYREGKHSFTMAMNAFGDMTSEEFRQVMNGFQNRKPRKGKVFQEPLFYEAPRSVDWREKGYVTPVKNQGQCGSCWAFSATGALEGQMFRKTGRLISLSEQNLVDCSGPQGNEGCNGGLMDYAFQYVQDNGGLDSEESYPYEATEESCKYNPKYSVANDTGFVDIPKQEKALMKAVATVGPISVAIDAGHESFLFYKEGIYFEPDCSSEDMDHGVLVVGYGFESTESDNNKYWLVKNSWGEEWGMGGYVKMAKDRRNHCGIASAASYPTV
A number is an active result; 0 = inactive; - = no result shown.

SMILES	EBNA-1 inhibitor	UBC13 inh	Apaf-1 inh	PfG6PD inh	ZTA DNA inh	PfM18AAP inh-1	PfM18AAP inh-2	CTSL1 confirm
N#CC1c2ccccc2-n2nncc2CN1S(=O)(=O)c1cc(Cl)cc(Cl)c1 (configuration not stated)	-	-	-	0	-	-	-	-
S=P(Nn1cnnc1)(c1ccccc1)c1ccccc1	0	0	0	0	0	44	49	0
CC(C)C[C@H]1C(=O)N2CCCC2[C@]2(O)O[C@](NC(=O)[C@@H]3C=C4c5cccc6[nH]cc(c56)CC4N(C)C3)(C(C)C)C(=O)N12 (some centres not stated)	0	0	87	0	0	0	-	-
Cc1ccc(-n2nc(C)c3c2NC(=O)CSC3c2ccc3c(c2)OCO3)cc1 (configuration not stated)	0	0	0	0	0	35	0	0
Oc1ccc(/C=N/NP(=S)(c2ccccc2)c2ccccc2)cc1O	0	0	0	0	0	38	0	0
CC(C(=O)c1ccc(Cl)cc1Cl)n1cncn1 (configuration not stated)	0	0	0	0	0	65	54	0
Clc1ccc(OCC#CCN2CCOCC2)cc1	0	0	0	0	0	0	-	-
CC1C(c2ccccc2)OC(=O)N1C (configuration not stated)	-	-	-	0	-	-	-	-
COC(=O)Cn1cc(C=C2C(=O)NC(=O)NC2=O)c2ccccc21	0	0	0	0	0	49	30	0
COc1cc(C=C2C(=O)NC(=O)NC2=O)ccc1OCc1ccc([N+](=O)[O-])cc1	-	-	-	0	-	0	-	-
O=C(O)C1C2c3ccccc3C(c3ccccc32)C1C(=O)Nc1ccccc1 (configuration not stated)	0	0	0	0	0	0	-	-
Nc1c(Br)cc2c3c(cccc13)-c1ccccc1-2	-	-	-	125	-	-	-	-
COC1=CC=C2[C@H]3Cc4ccc(OC)c5c4[C@@]2(CCN3C)[C@H]1O5	0	0	0	0	0	0	-	-
O=C(O)c1ccc(-n2c(O)c(/C=C3\C=Nc4ccccc43)c(=O)[nH]c2=O)cc1	0	0	0	0	0	48	53	0
CC(C)CN(C(=O)CN1CC=C(c2ccccc2)CC1)c1c(N)n(CC(C)C)c(=O)[nH]c1=O	0	0	0	0	0	0	-	-
N/C(=N\N=C\c1ccc(O)cc1O)N[N+](=O)[O-]	0	0	0	0	0	44	65	0
CC(=O)NCC(=O)Nc1ccc(Br)cc1C(=O)c1ccccc1	0	0	0	0	0	0	-	-
Nc1c(C(=O)NCc2ccco2)c2nc3ccccc3nc2n1CCN1CCOCC1	0	0	44	0	0	0	-	-
CN1CCC(OC(=O)Cc2ccccc2)CC1	0	0	0	0	0	0	-	-
CC1C2Cc3ccc(O)cc3[C@]1(C)CCN2CCc1ccccc1 (some centres not stated)	-	0	0	0	-	-	-	-
COc1ccc(C2SCC(=O)Nc3c2c(C)nn3-c2ccccc2)cc1 (configuration not stated)	0	0	0	0	0	0	-	-
CCOP(=S)(OCC)SCC(=O)NC(C)(CC)C(=O)O (configuration not stated)	0	0	0	0	0	0	-	-
CC[n+]1c(/C=C/N(C)c2ccccc2)sc2ccc(Cl)cc21	0	0	0	0	0	36	0	0
CC(C)[C@@]1(NC(=O)[C@@H]2C[C@@H]3c4cccc5[nH]cc(c45)C[C@H]3N(C)C2)O[C@@]2(O)[C@@H]3CCCN3C(=O)[C@H](Cc3ccccc3)N2C1=O	0	0	0	0	0	0	-	-
COc1ccc(OC(=O)N(C)C[C@H]2OCc3cnnn3CCCC(=O)N([C@@H](C)CO)C[C@H]2C)cc1	-	-	-	0	-	-	-	-
SMILES	EBNA-1 inhibitor	UBC13 inh	Apaf-1 inh	PfG6PD inh	ZTA DNA inh	PfM18AAP inh-1	PfM18AAP inh-2	CTSL1 confirm
CCOC(=O)c1cccc(C2=C(CNC(=O)c3cccnc3)[C@H]3CC[C@@H](C2)N3Cc2ccccc2)c1	-	-	-	0	-	-	-	-
O=C1NC(=S)NC(=O)C1=Cc1cccn1-c1ccc(O)cc1	-	-	-	0	-	34	57	0
FC(F)(F)c1cccc(NC2=NCCS2)c1	-	-	-	0	-	-	-	-
O=c1[nH]c(=O)n(-c2cccc(F)c2)c(O)c1/C=C1\C=Nc2ccccc21	0	0	0	0	0	34	45	0
Oc1ccc(/C=N/NP(=S)(c2ccccc2)c2ccccc2)c(O)c1O	0	0	0	0	0	33	0	0
CCN(CC)c1ccc(N=Cc2c(O)[nH]c(=O)[nH]c2=O)cc1	0	0	0	0	0	44	0	0
CCOP(=O)(C(NC(=O)c1ccccc1Cl)=C(Cl)Cl)c1ccccc1 (configuration not stated)	0	0	0	0	0	0	-	-
O=C1/C(=C\c2cc3c(cc2Br)OCO3)N2CCC1CC2	0	0	0	0	0	37	0	0
O=[N+]([O-])c1ccc(C(=Nc2ccccc2)N2CC2)cc1	-	-	-	0	-	-	-	-
O=C1NC(=O)N(c2ccc3c(c2)OCO3)C(=O)/C1=C\c1ccsc1	0	0	0	0	0	33	0	0
NC(=O)Cn1cc(C=C2C(=O)NC(=O)NC2=O)c2ccccc21	-	0	0	0	-	29	-	-
Oc1ccccc1/C=N/NP(=S)(c1ccccc1)c1ccccc1	0	0	0	0	0	0	-	-
Cc1cc(NC(=O)CCl)nn1C	0	0	0	0	0	0	-	-
O=S1c2ccccc2-c2ccccc21	-	-	-	0	-	-	-	-
O=C1NC(=O)N(Cc2ccco2)C(=O)/C1=C/c1ccc(-c2cccc([N+](=O)[O-])c2)o1	0	0	0	90	0	34	0	0
CCCCn1c(N)c(C(=O)OCC2CCCO2)c2nc3ccccc3nc21 (configuration not stated)	0	0	0	0	0	0	-	-
CCn1cc(C=C2C(=O)NC(=O)NC2=O)c2ccccc21	0	0	0	0	0	42	38	0
C(#CCN1CCOCC1)COC/C=C/c1ccccc1	0	0	0	0	0	31	-	-
CC=C(CC)C1(CCC)C(=O)NC(=S)NC1=O	-	-	-	0	-	-	-	-
CCOC(=O)c1c(NC(=O)c2c(N)n(CCCOC)c3nc4ccccc4nc23)sc2c1CCCC2	0	0	0	0	0	0	-	-
CC1=C(C(=O)O)N2C(=O)C(NC(=O)Cc3ccccc3)C2SC1 (configuration not stated)	0	0	0	0	0	48	0	0
CCCC/C(=N/O)c1c(C)[nH]c2ccccc12	0	0	0	0	0	0	-	-
Cc1cc(/C=C2\C(=O)NC(=O)N(c3ccc(Br)cc3)C2=O)c(C)n1-c1cc(C(=O)O)cc(C(=O)O)c1	0	0	0	0	0	35	0	0
COc1cc(/C=C(/C)[N+](=O)[O-])ccc1OCc1ccccc1Cl	0	0	0	0	0	30	-	-
